Calls of active or inactive are those of the source. No cut-off for these calls is given here.
Tests used:
[1] = Inhibition of human recombinant synovial PLA2
Outline: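 Purified human synovial type IIA sPLA2 (0.85 pmol) was preincubated with peptide (1-250 range) and then reacted with [3H]arachidonate-labeled E. coli membranes in 100 mM Tris-HCl, 25 mM CaCl2, pH 7.5. Released [3H]arachidonate was counted by liquid scintillation, in triplicate. IC50 (mean ± SD) was obtained from sigmoid curves by nonlinear regression of % inhibition versus buffer-only control.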

Homo sapiens [2] = species on record: Homo sapiens; experiment: Inhibition of human recombinant synovial PLA2 by at 5 uM
Outline: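 Single peptide concentration of 5 µM against purified human synovial type IIA sPLA2 (0.85 pmol), with [3H]arachidonate-labeled E. coli membranes as substrate in 100 mM Tris-HCl, 25 mM CaCl2, pH 7.5. Released label was counted by liquid scintillation, in triplicate. Results are % inhibition relative to enzyme preincubated with buffer alone; groups were compared by one-way ANOVA with Dunnett's test.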

Homo sapiens [3] = species on record: Homo sapiens; experiment: Effect on IL-1-beta-stimulated TIMP2 production in human RASFs; type: functional
Homo sapiens [4] = species on record: Homo sapiens; experiment: Inhibition of IL-1-beta-induced MMP9 levels in human RASFs after 1 hr by ELISA; type: functional
Outline: (§1)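 Primary synovial fibroblasts from three RA knee-replacement patients, passages 3-8, grown to confluence and serum-starved 16 h. Cells were preincubated 1 h at 37 °C with 5 µM peptide or vehicle (0.1% DMSO final), then given hrIL-1β 10 ng/mL for 24 h. Supernatants were stored at -20 °C, and type IIA sPLA2 or MMP-1/-2/-9 was measured by ELISA in triplicate.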

Homo sapiens [5] = species on record: Homo sapiens; experiment: Inhibition of IL-1-beta-induced sPLA2 production in human RASFs at 5 uM by ELISA; type: functional; outline: as §1
Homo sapiens [6] = species on record: Homo sapiens; experiment: Inhibition of IL-1-beta-induced MMP1 levels in human RASFs after 1 hr by ELISA; type: functional; outline: as §1
[7] = Toxicity against human RASF at 1 to 10 uM after 24 hrs
Outline: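 Primary RA synovial fibroblasts (passages 3-8) were exposed to peptide at 1, 5 and 10 µM for 24 h. Viability was read by the XTT cell proliferation assay.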

Homo sapiens [8] = species on record: Homo sapiens; experiment: Inhibition of IL-1-beta-induced MMP2 levels in human RASFs after 1 hr by ELISA; type: functional; outline: as §1
Homo sapiens [9] = species on record: Homo sapiens; experiment: Inhibition of IL-1-beta-induced TIMPs gene expression in human RASFs by QRT-PCR; type: functional
Outline: (§2)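 Primary synovial fibroblasts from three RA patients (passages 3-8), grown to confluence in DMEM/10% FBS and serum-starved 16 h. Preincubated 1 h with 5 µM peptide or vehicle (0.1% DMSO final), then stimulated 24 h with hrIL-1β 10 ng/mL. Cells from 3 flasks pooled per group, total RNA isolated and DNase-treated, then transcripts quantified by qRT-PCR. Unstimulated cells served as controls.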

Homo sapiens [10] = species on record: Homo sapiens; experiment: Inhibition of IL-1-beta-induced sPLA2 gene expression in human RASFs by QRT-PCR; type: functional; outline: as §2
Homo sapiens [11] = species on record: Homo sapiens; experiment: Inhibition of IL-1-beta-induced MMP9 gene expression in human RASFs by QRT-PCR; type: functional; outline: as §2
Oryctolagus cuniculus [12] = species on record: Oryctolagus cuniculus; experiment: Inhibition of IL-1-beta-induced sPLA2 gene expression in rabbit HIG82 cells by QRT-PCR; type: functional, cell-based
Outline: (§3)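 Rabbit HIG-82 fibroblast-like synoviocytes were grown in Ham's F-12/10% FBS to 80% confluence. They were serum-starved 2 h with or without 5 µM peptide; controls got medium or vehicle (0.1% DMSO). Cells were then stimulated 24 h with rhIL-1β 5 ng/mL, washed in cold PBS, RNA extracted, and transcripts measured by qRT-PCR.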

Oryctolagus cuniculus [13] = species on record: Oryctolagus cuniculus; experiment: Inhibition of IL-1-beta-induced MMP9 gene expression in rabbit HIG82 cells by QRT-PCR; type: functional, cell-based; outline: as §3
Oryctolagus cuniculus [14] = species on record: Oryctolagus cuniculus; experiment: Inhibition of IL-1-beta-induced MMP2 gene expression in rabbit HIG82 cells by QRT-PCR; type: functional, cell-based; outline: as §3
Oryctolagus cuniculus [15] = species on record: Oryctolagus cuniculus; experiment: Inhibition of IL-1-beta-induced TIMPs gene expression in rabbit HIG82 cells by QRT-PCR; type: functional, cell-based; outline: as §3
Homo sapiens [16] = species on record: Homo sapiens; experiment: Inhibition of IL-1-beta-induced sPLA2 production in human RASFs by ELISA; type: functional
Outline: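 RA synovial fibroblasts (passages 3-8, serum-starved 16 h) were preincubated 1 h at 37 °C with peptide (1, 2.5, 5 or 10 µM) or vehicle (0.1% DMSO final), then cultured a further 24 h with or without IL-1β 10 ng/mL. Supernatant sPLA2-IIA was measured by EIA in triplicate; mean ± SD from a representative of three RASF lines.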

Oryctolagus cuniculus [17] = species on record: Oryctolagus cuniculus; experiment: Inhibition of IL-1-beta-induced MMP1 gene expression in rabbit HIG82 cells by QRT-PCR; type: functional, cell-based; outline: as §3
Homo sapiens [18] = species on record: Homo sapiens; experiment: Inhibition of IL-1-beta-induced MMP1 gene expression in human RASFs by QRT-PCR; type: functional; outline: as §2
Homo sapiens [19] = species on record: Homo sapiens; experiment: Inhibition of IL-1-beta-induced MMP2 gene expression in human RASFs by QRT-PCR; type: functional; outline: as §2

With `CC[C@H](C)[C@@H](NC(=O)[C@@H](N)CC(=O)O)C(=O)N[C@@H](Cc1cnc[nH]1)C(=O)N[C@H](C(=O)N[C@@H](Cc1c[nH]c2ccccc12)C(=O)N[C@@H](CC(=O)O)C(=O)NCC(=O)N[C@H](C(=O)O)C(C)C)C(C)C` the IC50 [1] was 5.75 µM and the inhibition (Homo sapiens [2]) was 45.9%.

In the case of `CC[C@H](C)[C@@H](NC(=O)[C@H](CC(=O)O)NC(=O)[C@@H](NC(=O)[C@@H](N)CCCNC(=N)N)C(C)C)C(=O)N[C@@H](Cc1cnc[nH]1)C(=O)N[C@H](C(=O)N[C@@H](Cc1c[nH]c2ccccc12)C(=O)N[C@@H](CC(=O)O)C(=O)NCC(=O)N[C@H](C(=O)O)C(C)C)C(C)C`, the IC50 [1] is reported as 3.67 µM and the inhibition (Homo sapiens [2]) is reported as 59.5%.

`CC[C@H](C)[C@@H](NC(=O)[C@H](CC(=O)O)NC(=O)[C@@H](N)C(C)C)C(=O)N[C@@H](Cc1cnc[nH]1)C(=O)N[C@H](C(=O)N[C@@H](Cc1c[nH]c2ccccc12)C(=O)N[C@@H](CC(=O)O)C(=O)NCC(=O)N[C@H](C(=O)O)C(C)C)C(C)C` gave an IC50 [1] of 3.8 µM and an inhibition (Homo sapiens [2]) of 56.4%.

With `CC[C@H](C)[C@@H](NC(=O)[C@H](CC(=O)O)NC(=O)[C@@H](NC(=O)[C@H](CCCNC(=N)N)NC(=O)CN)C(C)C)C(=O)N[C@@H](Cc1cnc[nH]1)C(=O)N[C@H](C(=O)N[C@@H](Cc1c[nH]c2ccccc12)C(=O)N[C@@H](CC(=O)O)C(=O)NCC(=O)N[C@H](C(=O)O)C(C)C)C(C)C` the inhibition (Homo sapiens [2]) was 14.2%.

In the case of `CCc1c(C(=O)C(N)=O)c2c(OCC(=O)O)cccc2n1Cc1ccccc1` [VARESPLADIB], the Activity (Homo sapiens [3]) is reported as “inactive”, the Activity (Homo sapiens [4]) is reported as “Active” and the Activity (Homo sapiens [5]) is reported as “Active”. For the same compound, the Activity (Homo sapiens [6]) was “Active”, the Activity [7] was “Non-toxic” and the Activity (Homo sapiens [8]) was “Active”.

Compound H-IHVWDGV-OH has an IC50 [1] of 6.21 µM and an inhibition (Homo sapiens [2]) of 35.4%.

In the case of H-LGRVDIHVWDGV-OH, the inhibition (Homo sapiens [2]) is reported as 34.2%.

H-LGRVDIHVWDGVY-OH showed an IC50 [1] of 5.95 µM and an inhibition (Homo sapiens [2]) of 48.7%.

Compound H-LGRVDIHVWDGVYI-OH has an IC50 [1] of 5.8 µM and an inhibition (Homo sapiens [2]) of 49.7%.

H-LGRVDIHVWDGVYIR-OH gave an IC50 [1] of 5.75 µM and an inhibition (Homo sapiens [2]) of 51%.

H-LGRVDIHVWDGVYIRG-OH showed an IC50 [1] of 5.6 µM and an inhibition (Homo sapiens [2]) of 52.4%.

Compound H-LGRVDIHVWDGVYIRGR-OH has an IC50 [1] of 5.3 µM and an inhibition (Homo sapiens [2]) of 55.6%.

H-VDIHVWAGV-OH showed an IC50 [1] of 5.45 µM and an inhibition (Homo sapiens [2]) of 48.5%.

With H-VDIHVWDGVVDIHVWDGV-OH the Activity (Homo sapiens [9]) was “inactive”, the Activity (Homo sapiens [3]) was “inactive” and the Activity (Homo sapiens [10]) was “Active”. The IC50 [1] was 1.19 µM, the Activity (Homo sapiens [11]) was “Active” and the Activity (Oryctolagus cuniculus [12]) was “Active”. For the same compound, the inhibition (Homo sapiens [2]) was 74.5%, the Activity (Oryctolagus cuniculus [13]) was “Active” and the Activity (Oryctolagus cuniculus [14]) was “Active”. The Activity (Homo sapiens [4]) was “Active”, the Activity (Oryctolagus cuniculus [15]) was “inactive” and the Activity (Homo sapiens [16]) was “Dose-dependent effect”. The Activity (Homo sapiens [5]) was “Active”, the Activity (Homo sapiens [6]) was “Active” and the Activity [7] was “Non-toxic”. The Activity (Homo sapiens [8]) was “Active”, the Activity (Oryctolagus cuniculus [17]) was “Active” and the Activity (Homo sapiens [18]) was “Active”. The Activity (Homo sapiens [19]) was “Active”.

With H-VDIHVWEGV-OH the IC50 [1] was 4.95 µM and the inhibition (Homo sapiens [2]) was 57.6%.

For H-VDIHVWSGV-OH, the IC50 [1] was 5.25 µM and the inhibition (Homo sapiens [2]) was 52.5%.

— ChEMBL document CHEMBL1138293, “Novel peptide inhibitors of human secretory phospholipase A2 with antiinflammatory activity: solution structure and molecular modeling” (J Med Chem, 2007)
